VIM-2 inhibitor: inhibitors of Pseudomonas aeruginosa VIM-2 metallo-beta-lactamase; purified VIM-2, nitrocefin hydrolysis, epi-absorbance fluorescence; inhibition, % at 5.6 µM; 0.89% of 290,000 active;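 active means inhibition above the mean of all tested compounds plus 3 SD, cutoff set per screening run, cut at about 7.5% in these data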;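 further: red hydrolysis product quenches plate fluorescence so inhibitors raise well fluorescence; 0% = enzyme with DMSO and 100% = DMSO without enzyme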
IMP-1 inh: inhibitors of Pseudomonas aeruginosa IMP-1 metallo-beta-lactamase; inhibition, % at 5.6 µM; 0.45% of 290,000 active; purified IMP-1, nitrocefin hydrolysis, epi-absorbance fluorescence;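 active means inhibition above the mean plus 3 SD of all compounds in the same screening run, cut at about 4.5% in these data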;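 further: 0% = IMP-1 with DMSO and 100% = DMSO wells lacking enzyme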
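System: Purified IMP-1 | Read-out basis: Percent enzyme inhibition | Controls: IMP-1 with DMSO as 0%, enzyme-free DMSO as 100% | Replicates: One well per compound | Doses: 5.6 µM nominal single concentration | Detection: Epi-absorbance fluorescence, 480 nm excitation, 530 nm emission | Incubation: 25 °C, 15 min preincubation, 25 min reaction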
TMEM16A inh: inhibitors of mouse TMEM16A calcium-activated chloride channel; Q8BHY3; HEK293 TMEM16A/YFP iodide influx fluorescence, ionomycin; normalized B-score (activity score, 25-100; higher = stronger inhibition) at 10 µM; 1.2% of 310,000 active; AID 588511;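 active means ratio plate-corrected score three or more library SD toward inhibition, starting fluorescence score within five deviations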;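 further: score derived from kinetic fluorescence span divided by baseline fluorescence per well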
CHT block: inhibits the human high affinity choline transporter; Q9GZV3; AID 488975; B-score at 10 µM; 0.86% of 310,000 active; CHT-expressing cells, membrane potential dye, choline response; stronger effect = lower value;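 active means B-score over 3 SD under the library average, and starting fluorescence ratio not unusually high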;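 further: choline stimulus applied at its EC90 after an EC20 pre-addition; B-score computed on integrated fluorescence ratio after choline addition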
Target sequence (Q9GZV3 whole entry, looked up): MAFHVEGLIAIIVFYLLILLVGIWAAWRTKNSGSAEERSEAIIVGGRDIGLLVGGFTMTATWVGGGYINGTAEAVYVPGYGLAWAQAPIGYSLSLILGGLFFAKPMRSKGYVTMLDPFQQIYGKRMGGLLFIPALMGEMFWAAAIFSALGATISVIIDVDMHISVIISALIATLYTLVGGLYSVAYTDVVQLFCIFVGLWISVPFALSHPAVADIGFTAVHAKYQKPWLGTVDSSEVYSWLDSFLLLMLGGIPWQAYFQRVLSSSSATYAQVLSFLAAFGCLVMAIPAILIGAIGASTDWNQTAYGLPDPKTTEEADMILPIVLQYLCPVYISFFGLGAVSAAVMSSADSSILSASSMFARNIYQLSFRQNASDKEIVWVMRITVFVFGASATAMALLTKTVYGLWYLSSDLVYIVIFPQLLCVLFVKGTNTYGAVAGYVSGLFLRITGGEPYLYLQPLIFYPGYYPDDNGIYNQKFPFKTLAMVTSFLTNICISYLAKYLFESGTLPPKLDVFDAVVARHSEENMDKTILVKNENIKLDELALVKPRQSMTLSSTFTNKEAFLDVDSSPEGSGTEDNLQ
CHT allo act: allosterically activates the human high affinity choline transporter; 0.49% of 310,000 active; B-score at 10 µM; Q9GZV3; AID 488977; CHT-expressing cells, membrane potential dye, choline EC20; stronger effect = higher value; LV-AA mutant CHT in HEK293 cells;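 active means initial fluorescence not abnormally high and integrated response B-score, plate-corrected, over 3 SD above library mean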
TMEM16A act: mouse TMEM16A channel activation, primary screen; 0.3% of 340,000 active; B-score at 10 µM; HEK293 TMEM16A/YFP-H148Q/I152L, iodide quench fluorescence; stronger effect = lower value; Q8BHY3; AID 623877;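 active means fluorescence-ratio B-score plate-corrected deviation score at least 3 library SD below zero, with starting fluorescence score within 5 deviations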;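 further: channel opened by trigger with iodide after compound preincubation; score built on the fluorescence ratio of max minus min over baseline; more negative score means more quench and so TMEM16A activation or potentiation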
* = called active by the depositor; i = inactive; / = no result given. Most compounds without a hit are left out; they make up all but 3.4% or so of the library.

SMILES | VIM-2 inhibitor | IMP-1 inh | TMEM16A inh | CHT block | CHT allo act | TMEM16A act
Cc1ccc(C(=O)N2CCN=C2SCc2ccc([N+](=O)[O-])cc2)cc1 | 0 | 0 | i | i | i | -5.8*
N/C(=N\OC(=O)COc1ccc2ccccc2c1Br)c1cccnc1 | 0 | -1 | 25* | i | i | /
CC(C)(C)C(=O)NC(=C(Cl)Cl)P(=O)(O)O | 10* | 0 | i | i | i | i
OCCN(CCO)c1ncnc2c1sc1nc(N3CCOCC3)c3c(c12)CCCC3 | 9.0* | -3 | i | i | i | i
O=S(=O)(Nc1c(S(=O)(=O)c2ccccc2)c2nc3ccccc3nc2n1C1CCCCC1)c1ccccc1 | -2 | -2 | 100* | i | i | i
Cc1cccnc1NC(=O)c1ccc2c(c1)NC(=O)C(C)S2 (stereo unspecified) | / | / | i | i | i | i
CC(C)(C)c1ccc(C(=O)c2c[nH]c(C(=O)NCc3cccs3)c2)cc1 | -4 | -4 | i | i | i | -8.1*
COc1cccc(NC(=O)c2cccc(N3C(=O)C4C5C=CC(C5)C4C3=O)c2)c1 (stereo unspecified) | -1 | 2 | 25* | i | i | i
Cc1cc(Nc2ccccc2)c2c([N+](=O)[O-])ccc(C)c2n1 | 1 | -5 | i | i | i | i
NC(=O)c1ccc(NC(=O)COC(=O)c2c3c(nc4ccccc24)/C(=C\c2cccs2)CCC3)cc1 | -1 | 0 | i | i | i | i
CC(C)(C)CC(=O)Nc1cccc2c1CCCC2 | -1 | 6.9* | i | i | i | i
O=C(NC(C(=O)N/N=C/c1cccnc1)c1n[nH]c(=O)c2ccccc12)c1ccccc1 (stereo unspecified) | -1 | 0 | i | i | i | -6.4*
CC(C)(c1ccccc1)c1ccc(OCCCN2CCNCC2)cc1 | 2 | -2 | i | i | i | i
O=C(Nc1ccn(Cc2c(F)c(F)cc(F)c2F)n1)c1ccc(COc2cc(Cl)ccc2Cl)o1 | 1 | -2 | i | i | i | i
O=C(CSc1n[nH]c(=O)[nH]c1=O)Nc1ccc(C(=O)O)cc1 | 1 | 7.7* | i | i | i | i
COc1ccc(CCNC(=O)c2ccc(CN3CCC(Cc4ccccc4)CC3)cc2)cc1OC | 1 | 0 | i | i | i | -6.9*
c1ccc(COc2ccc(-c3sc(Nc4ccccc4)n[n+]3-c3ccccc3)cc2)cc1 | -1 | -2 | i | i | 8* | /
COc1ccc(S(=O)(=O)N2CCCC2)cc1C(=O)N1CCCCC1 | -3 | -3 | i | i | i | i
O=C(NNC(=S)NC(=O)c1cccs1)c1ccc(O)cc1 | -3 | -3 | i | i | i | i
C=CCn1c(COc2cccc3cccnc23)nnc1SCC(=O)O | -1 | 0 | i | i | i | -10*
CCOC(=O)c1c(-c2ccccc2)oc2ccc(OCC(O)CN(C)C)cc12 (stereo unspecified) | 8.9* | -3 | i | i | i | i
O=C(c1cc([N+](=O)[O-])ccc1Cl)N1CCc2ccccc21 | -4 | -3 | i | i | i | i
CCOC(=O)N1CCN(Cc2cc(=O)oc3cc4c(cc23)CCC4)CC1 | 0 | -2 | i | i | i | -14*
Cc1ccc(SC(C)C(=O)Nc2ncn[nH]2)cc1 (stereo unspecified) | -6 | 39* | i | i | i | i
Cc1nc2ccccc2c2oc(C(=O)N3CCC(C)CC3)cc12 | 11* | 0 | i | i | i | i
SMILES | VIM-2 inhibitor | IMP-1 inh | TMEM16A inh | CHT block | CHT allo act | TMEM16A act
Nc1ccc2nc(CN3CCOCC3)[nH]c2c1 | -5 | -5 | i | i | i | -19*
CSc1nc(SCCN(C)C)c2c3c(sc2n1)COC(C)(C)C3 | 8.9* | -2 | i | i | i | i
Cc1ccc(S(=O)(=O)N2CCC(=O)N(C(COCc3cccc(Cl)c3)Cc3ccccc3)CC2)cc1 (stereo unspecified) | -2 | -4 | i | i | i | -11*
Cn1nc(C(=O)NC2CCCCC2)c2c1-c1ccccc1SC2 | -1 | -4 | i | i | i | i
C=Cn1cc[n+](CC(=O)C(C)(C)C)c1 | -4 | -4 | i | i | i | i
COc1cc(NCCCCCCCN)c2ncccc2c1 | 7.8* | 2 | i | i | i | i
O=C(c1cc(-c2ccc(Cl)cc2)n[nH]1)N1CCN(C(=O)c2ccco2)CC1 | -3 | -3 | i | i | i | i
COc1ccc(S(=O)(=O)NCc2cc(-c3ccccc3Cl)no2)cc1 | -2 | -2 | i | i | i | i
Cc1ccc(C)c(OCc2cc(C(=O)N3CCN(c4ccccc4C)CC3C)no2)c1 (stereo unspecified) | 0 | -2 | i | i | i | i
O=C1CSC2(CCCCC2)N1CCO | 0 | 5.6* | i | i | i | i
O=c1c(-c2ccc(O)cc2O)coc2cc(O)cc(O)c12 | 3 | -1 | i | i | i | i
COC(=O)C1CSC(C(=O)OC)N1C(=O)CN1CCN(c2ccccc2)CC1 (stereo unspecified) | -2 | -5 | i | i | i | i
COc1cccc2c1C(=O)c1ccc3ccccc3c1C2=O | 1 | 13* | i | i | i | i
O=C(CC1Nc2cccc3cccc(c23)NC1=O)Nc1ccccc1 (stereo unspecified) | 1 | -2 | i | i | i | i
CC1(c2nnc(Cc3ccccc3)o2)CC(c2ccccc2[N+](=O)[O-])=NO1 (stereo unspecified) | / | / | i | i | i | i
CCCC1(c2ccccc2)NC(=O)N(CC(=O)NCC2COc3ccccc3O2)C1=O (stereo unspecified) | / | / | / | / | / | i
Cc1cc(C(=O)CN2C(=O)c3ccccc3S2(=O)=O)c(C)n1CC1CCCO1 (stereo unspecified) | 6 | 9.4* | i | i | i | i
O=C(/C=C/c1ccc(Cl)cc1Cl)NCCSc1ccccc1 | 0 | -1 | 25* | i | i | i
C#CC[N+](C)(C)CC#Cc1ccc(C)cc1 | 1 | 1 | i | i | i | i
O=[N+]([O-])c1ccc(-c2cnc(SCc3ccccc3Cl)[nH]2)cc1 | 1 | -1 | 100* | i | i | i
O=C(CCCn1c(=S)[nH]c2cc3c(cc2c1=O)OCO3)NCc1ccccc1Cl | -4 | 14* | i | i | i | i
c1ccc(Cn2nnnc2C(c2cccs2)N2CCCCCC2)cc1 (stereo unspecified) | 1 | -6 | 100* | i | i | i

Source: PubChem BioAssay (several laboratories)
